# From ChEMBL document CHEMBL1811821, “Cystic fibrosis: a new target for 4-Imidazo[2,1-b]thiazole-1,4-dihydropyridines” (J Med Chem, 2011)
# Active and inactive are the calls of the source. The rule behind the calls is not given here.
# Tests used:
# [1] = Negative ionotropic activity in potassium depolarized guinea pig longitudinal smooth muscle assessed as inhibition of calcium-induced contraction; format: functional, Cavia porcellus
# [2] = test system: Cystic fibrosis transmembrane conductance regulator (Homo sapiens), P13569 [F508del]; assay: Activity at CFTR F508 deletion mutant expressed in forskolin-stimulated FRT cells assessed as maximal increase in iodine influx measured as YFP quenching rate at 0.2 uM after 24 hrs by fluorescence assay; format: cell-based
# Chain of Cystic fibrosis transmembrane conductance regulator (Homo sapiens), P13569 [F508del] (P13569 as listed by the source): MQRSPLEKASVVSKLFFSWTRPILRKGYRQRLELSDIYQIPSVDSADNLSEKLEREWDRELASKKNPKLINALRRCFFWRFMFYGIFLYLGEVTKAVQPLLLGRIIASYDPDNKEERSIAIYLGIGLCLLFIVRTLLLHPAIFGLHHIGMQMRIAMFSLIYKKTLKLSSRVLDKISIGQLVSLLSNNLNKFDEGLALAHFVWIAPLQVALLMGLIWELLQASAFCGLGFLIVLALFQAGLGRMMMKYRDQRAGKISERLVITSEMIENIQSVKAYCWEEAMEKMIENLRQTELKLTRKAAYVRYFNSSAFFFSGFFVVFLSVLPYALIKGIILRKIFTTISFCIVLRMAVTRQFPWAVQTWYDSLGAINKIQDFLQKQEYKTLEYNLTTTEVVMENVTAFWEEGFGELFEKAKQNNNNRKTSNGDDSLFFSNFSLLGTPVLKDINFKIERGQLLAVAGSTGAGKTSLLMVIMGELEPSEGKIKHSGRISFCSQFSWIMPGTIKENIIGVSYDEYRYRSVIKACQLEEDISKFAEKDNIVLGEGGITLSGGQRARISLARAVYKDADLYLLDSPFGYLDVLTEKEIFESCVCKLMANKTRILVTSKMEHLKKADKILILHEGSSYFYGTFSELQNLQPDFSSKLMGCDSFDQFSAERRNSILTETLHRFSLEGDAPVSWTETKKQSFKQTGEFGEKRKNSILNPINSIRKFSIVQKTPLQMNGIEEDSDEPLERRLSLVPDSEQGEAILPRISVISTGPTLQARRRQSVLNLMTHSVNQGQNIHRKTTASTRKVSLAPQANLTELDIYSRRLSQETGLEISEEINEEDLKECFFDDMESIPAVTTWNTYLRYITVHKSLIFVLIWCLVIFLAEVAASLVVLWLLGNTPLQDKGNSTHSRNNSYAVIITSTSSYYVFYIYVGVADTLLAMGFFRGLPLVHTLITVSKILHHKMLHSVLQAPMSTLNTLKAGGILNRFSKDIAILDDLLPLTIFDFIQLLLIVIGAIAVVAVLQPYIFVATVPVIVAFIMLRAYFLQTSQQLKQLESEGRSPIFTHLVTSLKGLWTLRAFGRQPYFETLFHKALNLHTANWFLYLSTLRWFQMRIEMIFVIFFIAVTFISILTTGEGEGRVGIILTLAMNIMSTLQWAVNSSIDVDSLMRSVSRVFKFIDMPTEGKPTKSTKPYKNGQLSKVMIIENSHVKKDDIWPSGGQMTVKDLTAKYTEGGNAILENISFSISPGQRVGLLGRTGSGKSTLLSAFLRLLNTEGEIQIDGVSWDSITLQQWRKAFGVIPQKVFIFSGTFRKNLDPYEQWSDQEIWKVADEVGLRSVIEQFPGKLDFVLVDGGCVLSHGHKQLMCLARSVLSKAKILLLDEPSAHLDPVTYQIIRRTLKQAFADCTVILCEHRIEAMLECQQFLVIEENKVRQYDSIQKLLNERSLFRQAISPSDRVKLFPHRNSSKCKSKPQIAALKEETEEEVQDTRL
# Outline: (§1)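 ΔF508-CFTR and halide-sensitive YFP coexpressed in FRT cells, held at 27 °C for 24 h for rescue, then stimulated 30–40 min with 20 μM forskolin with or without compound at 0.2, 2 and 20 μM. Fluorescence read before and after I– addition (100 mM final). Normalized decay fitted exponentially for maximal quenching rate; dose–response fitted with Hill equation for potency and maximal effect. Three independent determinations.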
# [3] = Binding affinity to CFTR F508 deletion mutant expressed in forskolin-stimulated FRT cells assessed as increase in iodine influx measured as YFP quenching rate after 24 hrs by fluorescence assay; format: cell-based; outline: as §1
# [4] = Ratio EC50 for nifedipine to compound for negative […] activity against potassium-induced contraction in left atrium of guinea pig; format: functional, Cavia porcellus, Cardiac atrium
# [5] = Bronchodilatory activity in guinea pig trachea assessed as inhibition of carbachol-induced contraction; format: functional, tissue-based, Cavia porcellus
# [6] = Bronchodilatory activity in guinea pig trachea assessed as inhibition of carbachol-induced contraction at 10^-4 M; format: functional; details: Cavia porcellus
# Cavia porcellus [7] = organism: Cavia porcellus; assay: Negative ionotropic activity in potassium depolarized guinea pig longitudinal smooth muscle assessed as inhibition of calcium-induced contraction at 10^-6 M; format: functional
# [8] = test system: Cystic fibrosis transmembrane conductance regulator (Homo sapiens), P13569 [F508del]; assay: Activity at CFTR F508 deletion mutant expressed in forskolin-stimulated FRT cells assessed as maximal increase in iodine influx measured as YFP quenching rate after 24 hrs by fluorescence assay; format: cell-based; outline: as §1
# [9] = Negative ionotropic activity against potassium-induced contraction in guinea pig left atrium assessed as decrease in developed tension; details: Cavia porcellus, Cardiac atrium
# Aorta [10] = assay: Vasorelaxant activity in potassium depolarized guinea pig aortic strip assessed as inhibition of calcium-induced contraction at 10^-4 M; format: functional; details: Cavia porcellus
# Outline: (§2)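 Guinea pig aortic strips depolarized with 80 mM K+, with cumulative drug addition. Relaxation given as mean ± SEM. […] Student's t-test against control, P < 0.05.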
# [11] = Negative ionotropic activity against potassium-induced contraction in guinea pig left atrium assessed as […] at 10^-7 M relative to control; format: functional; details: Cavia porcellus, Cardiac atrium
# Outline: (§3)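 Isolated guinea pig left atrium paced at 1 Hz. Drugs added cumulatively. Negative inotropic effect expressed as percent change from control, n = 5–6. […] Student's t-test against control at each concentration, P < 0.05. Mean ± SEM.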
# [12] = Negative chronotropic activity against potassium-induced contraction in guinea pig right atrium assessed as decrease atrial rate at 5 X 10^-6 M relative to control; format: functional; details: Cavia porcellus, Cardiac atrium
# Outline: (§4)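 Spontaneously beating isolated guinea pig right atrium, pretreatment rate 165–190 beats/min. Drugs added cumulatively. Decrease in atrial rate expressed as percent change from control, n = 7–8. […] Control versus treated tested at each concentration by Student's t-test, P < 0.05. Mean ± SEM.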
# [13] = Bronchodilatory activity in guinea pig trachea assessed as inhibition of carbachol-induced contraction at 10^-5 M; format: functional; details: Cavia porcellus
# Cavia porcellus [14] = organism: Cavia porcellus; assay: Negative ionotropic activity in potassium depolarized guinea pig longitudinal smooth muscle assessed as inhibition of calcium-induced contraction at 5 X 10^-8 M; format: functional
# [15] = Negative chronotropic activity against potassium-induced contraction in guinea pig right atrium assessed as decrease atrial rate; format: functional, tissue-based; details: Cavia porcellus, Cardiac atrium; outline: as §4
# [16] = Negative ionotropic activity against potassium-induced contraction in guinea pig left atrium assessed as […] at 10^-4 M relative to control; format: functional; details: Cavia porcellus, Cardiac atrium; outline: as §3
# [17] = Negative chronotropic activity against potassium-induced contraction in guinea pig right atrium assessed as decrease atrial rate at 10^-4 M relative to control; format: functional; details: Cavia porcellus, Cardiac atrium; outline: as §4
# Aorta [18] = assay: Vasorelaxant activity in potassium depolarized guinea pig aortic strip assessed as inhibition of calcium-induced contraction at 10^-6 M; format: functional; details: Cavia porcellus; outline: as §2
# [19] = test system: Cystic fibrosis transmembrane conductance regulator (Homo sapiens), P13569 [F508del]; assay: Activity at CFTR F508 deletion mutant expressed in forskolin-stimulated FRT cells assessed as maximal increase in iodine influx measured as YFP quenching rate up to 20 uM after 24 hrs by fluorescence assay; format: cell-based; outline: as §1
# Cavia porcellus [20] = organism: Cavia porcellus; assay: Negative ionotropic activity in potassium depolarized guinea pig longitudinal smooth muscle assessed as inhibition of calcium-induced contraction at 10^-5 M; format: functional
# Cavia porcellus [21] = organism: Cavia porcellus; assay: Negative ionotropic activity in potassium depolarized guinea pig longitudinal smooth muscle assessed as inhibition of calcium-induced contraction at 5 X 10^-5 M; format: functional
# [22] = Negative chronotropic activity against potassium-induced contraction in guinea pig right atrium assessed as decrease atrial rate at 10^-5 M relative to control; format: functional; details: Cavia porcellus, Cardiac atrium; outline: as §4
# [23] = Negative ionotropic activity against potassium-induced contraction in guinea pig left atrium assessed as […] at 10^-6 M relative to control; format: functional; details: Cavia porcellus, Cardiac atrium; outline: as §3
# Cavia porcellus [24] = organism: Cavia porcellus; assay: Negative ionotropic activity in potassium depolarized guinea pig longitudinal smooth muscle assessed as inhibition of calcium-induced contraction at 5 X 10^-7 M; format: functional
# Aorta [25] = assay: Vasorelaxant activity in potassium depolarized guinea pig aortic strip assessed as inhibition of calcium-induced contraction at 10^-5 M; format: functional; details: Cavia porcellus; outline: as §2
# [26] = Bronchodilatory activity in guinea pig trachea assessed as inhibition of carbachol-induced contraction at 10^-7 M; format: functional; details: Cavia porcellus
# [27] = Negative ionotropic activity against potassium-induced contraction in guinea pig left atrium assessed as […] at 5 X 10^-6 M relative to control; format: functional; details: Cavia porcellus, Cardiac atrium; outline: as §3
# [28] = Negative chronotropic activity against potassium-induced contraction in guinea pig right atrium assessed as decrease atrial rate at 10^-6 M relative to control; format: functional; details: Cavia porcellus, Cardiac atrium; outline: as §4
# [29] = Ratio EC50 for negative chronotropic activity against potassium-induced contraction in guinea pig right atrium to EC50 for negative […] activity against potassium-induced contraction in guinea pig left atrium; format: functional, Cavia porcellus, Cardiac atrium
# [30] = Negative ionotropic activity against potassium-induced contraction in guinea pig left atrium assessed as […] at 10^-5 M relative to control; format: functional; details: Cavia porcellus, Cardiac atrium; outline: as §3
Compound,IC50 [1] [nM],Activity [2],Emax [8] [ms-1],Activity [19],Kd [3] [nM],further results
COC(=O)C1=C(C)NC(C)=C(C(=O)OC)C1c1c(Cl)nc2sc(Cl)cn12,680,inactive,60,,6800,Ratio EC50 [4]: 2.6; IC50 [5]: 3660 nM; inhibition at 100 µM [6]: 87%; inhibition (Cavia porcellus [7]): 60%
COC(=O)C1=C(C)NC(C)=C(C(=O)OC)C1c1c(C)nc2sc(Cl)cn12,550,inactive,60,,42900,Ratio EC50 [4]: 2.6
C=CCOC(=O)C1=C(C)NC(C)=C(C(=O)OCC=C)C1c1c(-c2ccc(OC(F)(F)F)cc2)nc2sccn12,5.3,inactive,60,,4800,inhibition at 10 µM [13]: 38%; EC50 [9]: 730 nM; inhibition (Cavia porcellus [14]): 90%; EC50 [15]: 1970 nM; inhibition at 100 µM [16]: 88%; inhibition at 100 µM [17]: 77%; inhibition at 1 µM (Aorta [18]): 31%
COC(=O)C1=C(C)NC(C)=C(C(=O)OC)C1c1c(C)nc2sc(C)cn12,8830,inactive,,inactive,,inhibition at 10 µM [13]: 27%; inhibition (Cavia porcellus [20]): 70%
COC(=O)C1=C(C)NC(C)=C(C(=O)OC)C1c1c(-c2cc(OC)ccc2OC)nc2sc(Cl)cn12,1140,inactive,,inactive,,inhibition (Cavia porcellus [21]): 91%
COC(=O)C1=C(C)NC(C)=C(C(=O)OC)C1c1c(Cl)nc2scc(C)n12,510,inactive,60,,21400,Ratio EC50 [4]: 2.6
COC(=O)C1=C(C)NC(C)=C(C(=O)OC)C1c1c(Cl)nc2sc(C)c(C)n12,320,inactive,60,,10900,inhibition (Cavia porcellus [7]): 78%
COC(=O)C1=C(C)NC(C)=C(C(=O)OC)C1c1c(-c2ccc(OC)c(OC)c2)nc2sccn12,450,inactive,,inactive,,inhibition (Cavia porcellus [7]): 90%
COC(=O)C1=C(C)NC(C)=C(C(=O)OC)C1c1c(Cl)nc2sc(C)cn12,,inactive,,inactive,,
COC(=O)C1=C(C)NC(C)=C(C(=O)OC)C1c1c(-c2cc(OC)c(OC)c(OC)c2)nc2sc(Cl)cn12,,inactive,,inactive,,
COC(=O)C1=C(C)NC(C)=C(C(=O)OC)C1c1c(-c2ccccc2OC(F)(F)F)nc2sccn12,,inactive,,inactive,,inhibition at 10 µM [13]: 47%
COC(=O)C1=C(C)NC(C)=C(C(=O)OC)C1c1c(-c2ccccc2)nc2n1CCS2,260,inactive,,inactive,,EC50 [9]: 390 nM; EC50 [15]: 8630 nM; inhibition at 100 µM (Aorta [10]): 46%; inhibition at 100 µM [16]: 78%; inhibition at 100 µM [17]: 90%; inhibition (Cavia porcellus [7]): 80%; Ratio EC50 [29]: 22
CCOC(=O)C1=C(C)NC(C)=C(C(=O)OCC)C1c1c(-c2ccccc2)nc2sc(C)cn12,250,inactive,60,,14800,EC50 [15]: 7150 nM; inhibition at 10 µM [30]: 44%; inhibition (Cavia porcellus [7]): 83%; inhibition at 10 µM [22]: 84%; inhibition at 10 µM (Aorta [25]): 5%
COC(=O)C1=C(C)NC(C)=C(C(=O)OC)C1c1c(-c2cccc(OC(F)(F)F)c2)nc2sccn12,18,inactive,64,,1400,inhibition (Cavia porcellus [14]): 76%; IC50 [5]: 58 nM

# More lines, main results first:
IC50 [1] [nM],Activity [2],Emax [8] [ms-1],Activity [19],Compound,Kd [3] [nM],further results
57,inactive,60,,CCOC(=O)C1=C(C)NC(C)=C(C(=O)OCC)C1c1c(Cl)nc2sc(C)cn12,8400,EC50 [9]: 31 nM; inhibition at 100 µM (Aorta [10]): 8%; inhibition at 0.1 µM [11]: 56%; inhibition at 5 µM [12]: 36%; IC50 [5]: 2340 nM
38,inactive,46,,CCOC(=O)C1=C(C)NC(C)=C(C(=O)OCC)C1c1c(-c2ccc(Cl)c(Cl)c2Cl)nc2sccn12,3200,inhibition at 10 µM [13]: 40%; EC50 [9]: 430 nM; EC50 [15]: 610 nM; inhibition at 100 µM (Aorta [10]): 17%; inhibition (Cavia porcellus [7]): 77%; inhibition at 10 µM [22]: 92%; inhibition at 1 µM [23]: 90%
2160,inactive,,inactive,CCc1cn2c(C3C(C(=O)OC)=C(C)NC(C)=C3C(=O)OC)c(-c3cc(OC)ccc3OC)nc2s1,,inhibition (Cavia porcellus [20]): 92%
74,inactive,,inactive,COC(=O)C1=C(C)NC(C)=C(C(=O)OC)C1c1c(-c2cc(OC)c([N+](=O)[O-])cc2OC)nc2sc(Cl)cn12,,inhibition (Cavia porcellus [24]): 92%; inhibition at 100 µM [6]: 35%
4890,inactive,,inactive,COC(=O)C1=C(C)NC(C)=C(C(=O)OC)C1c1c(-c2cc(OC)ccc2OC)nc2sc(C)cn12,,inhibition (Cavia porcellus [20]): 74%
230,,62,,CCOC(=O)C1=C(C)NC(C)=C(C(=O)OCC)C1c1cccc(Oc2ccccc2)c1,370,inhibition at 10 µM [13]: 30%; EC50 [9]: 29 nM; inhibition at 5 µM [12]: 38%; inhibition at 1 µM [23]: 80%; inhibition at 10 µM (Aorta [25]): 17%; inhibition (Cavia porcellus [20]): 83%
860,inactive,,inactive,COC(=O)C1=C(C)NC(C)=C(C(=O)OC)C1c1c(-c2ccccc2OC)nc2sccn12,,
940,,59,,C=CCOC(=O)C1=C(C)NC(C)=C(C(=O)OCC=C)C1/C=C/c1ccccc1OC,400,inhibition at 10 µM [13]: 29%; EC50 [9]: 34 nM; inhibition at 10 µM [22]: 6%; inhibition at 1 µM [23]: 83%; inhibition at 10 µM (Aorta [25]): 1%; inhibition (Cavia porcellus [20]): 68%
,inactive,60,,COC(=O)C1=C(C)NC(C)=C(C(=O)OC)C1c1c(-c2cccc(OC)c2)nc2sccn12,34200,
95,inactive,60,,COC(=O)C1=C(C)NC(C)=C(C(=O)OC)C1c1c(C(F)(F)F)nc2sc(C)cn12,12000,inhibition at 0.1 µM [26]: 64%; IC50 [5]: 31 nM; inhibition (Cavia porcellus [7]): 92%
320,inactive,,inactive,C=CCOC(=O)C1=C(C)NC(C)=C(C(=O)OCC=C)C1c1c(-c2cc(OC)ccc2OC)nc2sccn12,,inhibition at 5 µM [27]: 81%; EC50 [9]: 340 nM; inhibition at 100 µM (Aorta [10]): 31%; inhibition at 1 µM [28]: 32%
11400,inactive,,inactive,COC(=O)C1=C(C)NC(C)=C(C(=O)OC)C1c1c(-c2cc(OC)c(OC)cc2[N+](=O)[O-])nc2sccn12,,Ratio EC50 [29]: 9; inhibition (Cavia porcellus [21]): 86%
,inactive,,inactive,COC(=O)C1=C(C)NC(C)=C(C(=O)OC)C1c1c(-c2c(OC)ccc(OC)c2[N+](=O)[O-])nc2sccn12,,
